From article PMC8126997 (ACS chemical biology, 2021)

Columns and labels:
[1] = test system: wild type (WT) HIV-1 protease; settings: cited from earlier work
[2] = test system: HTLV-1 Gag cleavage in SP cells (chronically infected with HTLV-1); assay: SP cell protease inhibition treatment, Gag processing by anti-p24 immunoblot; assay type: cell-based; settings: 48 h; for Amount of full-length (FL) Gag and larger size cleavage intermediates (CI): SP cell lysates and supernatants, 50 µM or 100 µM; for FL Gag band percentage (mean ± SEM), cell lysate: SP cell lysate, DMSO 2.0 ± 1.0%; for FL Gag band percentage (mean ± SEM), cell lysate / FL Gag band percentage (mean ± SEM), viral particles produced from SP cells: n=3; for FL Gag band percentage (mean ± SEM), viral particles produced from SP cells: particles in cell culture supernatant
In short: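 SP cells kept in RPMI with 20% FC3 serum, 1% penicillin-streptomycin and human IL-2 (10 U/ml). Medium exchanged for medium containing 50 or 100 µM test compound, or 0.01% v/v DMSO control, for 48 h at 37 °C and 5% CO2. Supernatant was 0.22 µm-filtered and pelleted over an 8% Optiprep cushion, with pellet lysed in RIPA buffer. Lysates and pellets were immunoblotted with anti-p24. FL Gag was quantified as % of lane bands, reported as mean ± SEM (n=3), and compared with DMSO by one-tailed t-test.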

HTLV-1 protease = HTLV-1 protease (Human T-cell leukemia virus type I, UniProt Q82134, L40I); settings: relative to UM6

Compound	Potency against wild type (WT) HIV-1 protease [1]	Amount of full-length (FL) Gag and larger size cleavage intermediates (CI) [2]	Fold better inhibition of HTLV-1 protease than UM6 (HTLV-1 protease) [fold]	FL Gag band percentage (mean ± SEM), cell lysate ([2]; 50 µM inhibitor) [%]	FL Gag band percentage (mean ± SEM), cell lysate ([2]; 100 µM inhibitor) [%]	FL Gag band percentage (mean ± SEM), viral particles produced from SP cells ([2]; 50 µM inhibitor) [%]	FL Gag band percentage (mean ± SEM), viral particles produced from SP cells ([2]; 100 µM inhibitor) [%]
CC(C)CN(C[C@@H](O)[C@H](Cc1ccccc1)NC(=O)O[C@H]1CO[C@H]2OCC[C@H]21)S(=O)(=O)c1ccc(N)cc1 [DRV, darunavir, reference compound]	low-picomolar	increased	–	–	–	–	–
CCOP(=O)(COc1ccc(C[C@H](NC(=O)O[C@H]2CO[C@H]3OCC[C@H]32)[C@H](O)CN(CC(CC)CC)S(=O)(=O)c2ccc(N)cc2)cc1)OCC [PU6]	–	increased	4	32.4 ± 15.5	41.0 ± 13.7	5.8 ± 2.8	12.9 ± 3.1
